Measured values reported in ChEMBL document CHEMBL2046304, “Antitumor agents 290. Design, synthesis, and biological evaluation of new LNCaP and PC-3 cytotoxic curcumin analogs conjugated with anti-androgens” (Bioorg Med Chem, 2012).
Activity calls are given as the source filed them. No cut-off for these calls is given here.

What was measured:
[1] = test system: LNCaP; assay: Cytotoxicity against androgen-dependent human LNCAP cells after 72 hrs by SRB assay; assay type: functional, cell-based
Outline: (§1)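 SRB assay. Cells were seeded at 3-5 × 10^3 per well in RPMI-1640 with 10% FBS and exposed to a range of concentrations for 72 h; final DMSO was <0.5%. Cells were then fixed in cold 50% TCA for 30 min, stained with 0.04% SRB for 30 min, solubilized in 10 mM Tris base, and read at 515 nm. IC50 is 50% growth inhibition versus untreated control, by log-linear interpolation; mean ± SE of ≥3 independent experiments.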

[2] = test system: PC-3; assay: Cytotoxicity against androgen-independent human PC3 cells after 72 hrs by SRB assay; assay type: functional, cell-based; conditions: PC-3, 72 h; outline: as §1
[3] = test system: LNCaP; assay: Antiproliferative activity against androgen-dependent human LNCAP cells after 72 hrs by SRB assay; assay type: functional, cell-based; outline: as §1
[4] = test system: PC-3; assay: Antiproliferative activity against androgen-independent human PC3 cells after 72 hrs by SRB assay; assay type: functional, cell-based; outline: as §1
[5] = test system: LNCaP; assay: Inhibition of actin based pseudopodia formation in androgen-dependent human LNCAP cells at 100 uM after 48 hrs by DAPI staining based fluorescence microscopy assay; assay type: functional, cell-based
Outline: (§2)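 Cells were plated in RPMI-1640 with 10% FBS in chamber slides for 12 h, then exposed to compound or DMSO vehicle for 48 h at 37 °C in 5% CO2. They were fixed with 4% paraformaldehyde in PBS, nuclei were stained with DAPI, and the slides were mounted. Pseudopodia and pseudopodia-like extensions were scored visually by fluorescence microscopy against untreated (DMSO) controls.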

[6] = test system: PC-3; assay: Inhibition of actin based pseudopodia formation in androgen-dependent human PC3 cells at 100 uM after 48 hrs by DAPI staining based fluorescence microscopy assay; assay type: functional, cell-based; outline: as §2
[7] = test system: PC-3; assay: Cytotoxicity against androgen-independent human PC3 cells at 100 uM within 48 hrs by SRB assay; assay type: functional, cell-based
[8] = test system: LNCaP; assay: Inhibition of actin based pseudopodia formation in androgen-dependent human LNCAP cells at 30 uM after 48 hrs by DAPI staining based fluorescence microscopy assay; assay type: functional, cell-based
Outline: (§3)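 Cells in RPMI-1640 with 10% FBS were plated on chamber slides for 12 h, then exposed to compound or DMSO for 48 h at 37 °C. Cells were fixed in 4% paraformaldehyde in PBS, nuclei were stained with DAPI, and nuclear and pseudopodia morphology was examined by fluorescence microscopy.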

[9] = test system: PC-3; assay: Inhibition of actin based pseudopodia formation in androgen-dependent human PC3 cells at 30 uM after 48 hrs by DAPI staining based fluorescence microscopy assay; assay type: functional, cell-based; conditions: in the assay text read “androgen-independent” for “androgen-dependent”; outline: as §3
[10] = test system: PC-3; assay: Induction of nuclear enlargement in androgen-dependent human PC3 cells at 30 uM after 48 hrs by DAPI staining based fluorescence microscopy assay; assay type: functional, cell-based; conditions: in the assay text read “androgen-independent” for “androgen-dependent”; outline: as §3
[11] = Drug localization in nucleus of androgen-independent human PC3 cells at 30 uM after 48 hrs by DAPI staining based fluorescence microscopy assay; assay type: ADME, cell-based; conditions: pc-3, 48 h
[12] = test system: LNCaP; assay: Inhibition of actin based pseudopodia formation in androgen-dependent human LNCAP cells at 50 uM after 48 hrs by DAPI staining based fluorescence microscopy assay; assay type: functional, cell-based; outline: as §3
[13] = test system: PC-3; assay: Inhibition of actin based pseudopodia formation in androgen-dependent human PC3 cells at 50 uM after 48 hrs by DAPI staining based fluorescence microscopy assay; assay type: functional, cell-based; conditions: in the assay text read “androgen-independent” for “androgen-dependent”; outline: as §3
[14] = test system: PC-3; assay: Induction of multinucleation in androgen-dependent human PC3 cells at 50 uM after 48 hrs by DAPI staining based fluorescence microscopy assay; assay type: functional, cell-based; conditions: in the assay text read “androgen-independent” for “androgen-dependent”; outline: as §3
[15] = Drug localization in cytosol of androgen-independent human PC3 cells at 50 uM after 48 hrs by DAPI staining based fluorescence microscopy assay; assay type: ADME, cell-based, PC-3
[16] = test system: LNCaP; assay: Inhibition of actin based pseudopodia formation in androgen-dependent human LNCAP cells at 40 uM after 48 hrs by DAPI staining based fluorescence microscopy assay; assay type: functional, cell-based; outline: as §3
[17] = test system: PC-3; assay: Inhibition of actin based pseudopodia formation in androgen-dependent human PC3 cells at 40 uM after 48 hrs by DAPI staining based fluorescence microscopy assay; assay type: functional, cell-based; conditions: in the assay text read “androgen-independent” for “androgen-dependent”; outline: as §3
[18] = test system: PC-3; assay: Induction of nuclear enlargement in androgen-dependent human PC3 cells at 40 uM after 48 hrs by DAPI staining based fluorescence microscopy assay; assay type: functional, cell-based; conditions: in the assay text read “androgen-independent” for “androgen-dependent”; outline: as §3
[19] = test system: PC-3; assay: Induction of multinucleation in androgen-dependent human PC3 cells at 40 uM after 48 hrs by DAPI staining based fluorescence microscopy assay; assay type: functional, cell-based; conditions: in the assay text read “androgen-independent” for “androgen-dependent”; outline: as §3

SMILES: COc1cc(/C=C/C(=O)/C=C(O)/C=C/c2ccc(OC(C)(C)C(=O)Nc3ccc(Cl)c(C(F)(F)F)c3)c(OC)c2)ccc1O
- IC50 [1]: > 100 µM
- IC50 [2]: > 100 µM
- Activity [3]: Dose-dependent effect
- Activity [4]: Dose-dependent effect

SMILES: COc1ccc(/C=C/C(=O)/C=C(O)/C=C/c2ccc(OCCCCCCCCCCC(=O)Nc3ccc(C#N)c(C(F)(F)F)c3)c(OC)c2)cc1OC
- IC50 [1]: > 100 µM
- IC50 [2]: > 100 µM

SMILES: CC(O)(CS(=O)(=O)c1ccc(F)cc1)C(=O)Nc1ccc(C#N)c(C(F)(F)F)c1 (racemic) [BICALUTAMIDE]
- IC50 [1]: 74 µM
- IC50 [2]: 76.4 µM
- Activity [3]: Dose-dependent effect
- Activity [4]: Dose-dependent effect
- inhibition [5]: inactive
- inhibition [6]: Active
- Activity [7]: inactive

SMILES: CC(C)C(=O)Nc1ccc([N+](=O)[O-])c(C(F)(F)F)c1 [FLUTAMIDE]
- IC50 [1]: 81.8 µM
- IC50 [2]: 98.8 µM
- Activity [3]: Dose-dependent effect
- Activity [4]: Dose-dependent effect
- Activity [7]: inactive

SMILES: COc1cc(/C=C/C(=O)/C=C(O)/C=C/c2ccc(OC(C)(C)C(=O)Nc3ccc(F)c(C(F)(F)F)c3)c(OC)c2)ccc1O
- IC50 [1]: 54.8 µM
- IC50 [2]: 52.1 µM
- Activity [3]: Dose-dependent effect
- Activity [4]: Dose-dependent effect

SMILES: COc1cc(/C=C/C(=O)CC(=O)/C=C/c2ccc(O)c(OC)c2)ccc1O [CURCUMIN]
- IC50 [1]: 36.4 µM
- IC50 [2]: 36 µM
- inhibition [8]: Active
- inhibition [9]: Active
- Activity [10]: Active
- Drug uptake [11]: Active

SMILES: COc1cc(/C=C/C(=O)/C=C(O)/C=C/c2ccc(OC(C)(C)C(=O)Nc3ccc(C#N)c(C(F)(F)F)c3)c(OC)c2)ccc1O
- IC50 [1]: 55 µM
- IC50 [2]: 48.1 µM
- Activity [3]: Dose-dependent effect
- Activity [4]: Dose-dependent effect
- inhibition [12]: Active
- inhibition [13]: Active
- Activity [14]: Active
- Drug uptake [15]: Active

SMILES: COc1ccc(/C=C/C(=O)/C=C(O)/C=C/c2ccc(OC(C)(C)C(=O)Nc3ccc(C#N)c(C(F)(F)F)c3)c(OC)c2)cc1OC
- IC50 [1]: > 100 µM
- IC50 [2]: > 100 µM
- Activity [3]: Dose-dependent effect
- Activity [4]: Dose-dependent effect

SMILES: COc1ccc(/C=C/C(=O)/C=C(O)/C=C/c2ccc(OCC(C)(O)C(=O)Nc3ccc(C#N)c(C(F)(F)F)c3)c(OC)c2)cc1OC (stereo not given)
- IC50 [1]: 73 µM
- IC50 [2]: 100 µM
- Activity [3]: Dose-dependent effect
- Activity [4]: Dose-dependent effect

SMILES: COc1ccc(/C=C/C(=O)/C(F)=C(O)/C=C/c2ccc(OC)c(OC)c2)cc1OC
- IC50 [1]: 27.3 µM
- IC50 [2]: 17.7 µM

SMILES: COc1cc(/C=C/C(=O)/C=C(O)/C=C/c2ccc(OC(C)(C)C(=O)Nc3ccc(C)c(C(F)(F)F)c3)c(OC)c2)ccc1O
- IC50 [1]: > 100 µM
- IC50 [2]: > 100 µM
- Activity [3]: Dose-dependent effect
- Activity [4]: Dose-dependent effect

SMILES: COc1cc(/C=C/C(=O)/C=C(O)/C=C/c2ccc(OC(C)(C)C(=O)Nc3ccc([N+](=O)[O-])c(C(F)(F)F)c3)c(OC)c2)ccc1O
- IC50 [1]: > 100 µM
- IC50 [2]: > 100 µM
- Activity [3]: Dose-dependent effect
- Activity [4]: Dose-dependent effect

SMILES: COc1ccc(/C=C/C(=O)/C=C(O)/C=C/c2ccc(OC(C)(C)C(=O)Nc3ccc([N+](=O)[O-])c(C(F)(F)F)c3)c(OC)c2)cc1OC
- IC50 [1]: > 100 µM
- IC50 [2]: > 100 µM
- Activity [3]: Dose-dependent effect
- Activity [4]: Dose-dependent effect

SMILES: COc1ccc(/C=C/C(=O)C(F)(F)C(=O)/C=C/c2ccc(OC)c(OC)c2)cc1OC
- IC50 [1]: 53.8 µM
- IC50 [2]: 44.3 µM

SMILES: COc1ccc(/C=C/C(=O)/C=C(O)/C=C/c2ccc(OC(C)(C)C(=O)Nc3ccc(Cl)c(C(F)(F)F)c3)c(OC)c2)cc1OC
- IC50 [1]: > 100 µM
- IC50 [2]: > 100 µM
- Activity [3]: Dose-dependent effect
- Activity [4]: Dose-dependent effect

SMILES: COc1cc(/C=C/C(O)=C/C(=O)/C=C/c2ccc(OC)c(OC)c2)ccc1O [METHYLCURCUMIN]
- IC50 [1]: 47 µM
- IC50 [2]: 33.1 µM
- inhibition [16]: Active
- inhibition [17]: Active
- Activity [18]: Active

SMILES: COc1ccc(/C=C/C(=O)/C=C(O)/C=C/c2ccc(OC)c(OC)c2)cc1OC [DIMETHYLCURCUMIN]
- IC50 [1]: 15.3 µM
- IC50 [2]: 23.7 µM

SMILES: COc1ccc(/C=C/C(=O)/C=C(O)/C=C/c2ccc(OCC(C)(O)C(=O)Nc3ccc([N+](=O)[O-])c(C(F)(F)F)c3)c(OC)c2)cc1OC (stereo not given)
- IC50 [1]: 41.8 µM
- IC50 [2]: 39.1 µM
- Activity [3]: Dose-dependent effect
- Activity [4]: Dose-dependent effect
- inhibition [16]: Active
- inhibition [17]: Active
- Activity [19]: Active

SMILES: COc1ccc(/C=C/C(=O)/C=C(O)/C=C/c2ccc(OCCCC(=O)Nc3ccc(C#N)c(C(F)(F)F)c3)c(OC)c2)cc1OC
- IC50 [1]: 96.3 µM
- IC50 [2]: > 100 µM
